The source made the active and inactive calls.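 Rule for the calls: active = fitted curve reaching 35% inhibition at both 405 and 600 nm absorbance, in duplicate, within twice the top valid dose; inactive = the rest, including signal rising instead of falling.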
Test system: not listed separately
Assay: iron-limited Pseudomonas aeruginosa growth inhibition – whole organism, OD600, EDDHA, dry powder, set 7, dose response (AID 624064)
Details: P. aeruginosa growth with EDDHA, OD600, 24-30 h; at 120 µM (top of the series)
In short: (§1)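 Material: P. aeruginosa ATCC 15692 cells; Incubation: 24-30 h exposure at 37 °C; Technique: absorbance at 600 nm (optical density).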
With `CCCCC(C#N)c1ccc(F)cn1` (stereo not given) the activity change, negative = inhibition was -4.82% (inactive). For `COCCOCCC(C#N)c1ccc(F)cc1` (stereo not given), the activity change, negative = inhibition was -18.1% (inactive). In the case of `Clc1ccc(C(c2cccc(Cl)n2)c2nn[nH]n2)cc1` (stereo not given), the activity change, negative = inhibition was 11.3% (inactive). With `COCCC(C#N)c1ccc(Cl)cc1` (stereo not given) the activity change, negative = inhibition was -16.8% (inactive). With `N#CC1c2ccc(Cl)cc2CCc2cccnc21` (stereo not given) the activity change, negative = inhibition was 31.2% (inactive). For `CCCCC(C#N)c1ccc(Cl)cn1` (stereo not given), the activity change, negative = inhibition was -2.96% (inactive). In the case of `N#CC(c1ccc(Cl)cc1)N1CCCC1` (stereo not given), the activity change, negative = inhibition was -7.6% (inactive). With `COCCNC(C#N)c1ccc(Cl)cc1` (stereo not given) the activity change, negative = inhibition was -0.512% (inactive). In the case of `N#CC(c1ccc(Cl)cc1)c1ccccn1` (stereo not given), the activity change, negative = inhibition was -30.8% (inactive). For `CCCCC(c1ccc(Cl)cc1)c1nn[nH]n1` (stereo not given), the activity change, negative = inhibition was -5.82% (inactive). For `CCCCC(C#N)c1ccc(Cl)cc1` (stereo not given), the activity change, negative = inhibition was 13.2% (inactive). For `N#Cc1cccc(C(C#N)c2ccc(F)cc2)n1` (stereo not given), the activity change, negative = inhibition was -25.4% (inactive). In the case of `CN(C)CCCC(C#N)c1ccc(F)cc1` (stereo not given), the activity change, negative = inhibition was -34.3% (inactive). For `COCCC(C#N)c1ccc(F)cc1` (stereo not given), the activity change, negative = inhibition was -1.09% (inactive). In the case of `CCCCC(C#N)c1ccccn1` (stereo not given), the activity change, negative = inhibition was 11% (inactive). In the case of `N#CC(c1ccc(C(F)(F)F)c(Cl)n1)c1ccccc1OC(F)(F)F` (stereo not given), the activity change, negative = inhibition was -8.43% (inactive). For `CN(C)CCCC(C#N)c1ccc(Cl)cc1` (stereo not given), the activity change, negative = inhibition was -12.9% (inactive). In the case of `COCCOCCC(C#N)c1ccc(Cl)cc1` (stereo not given), the activity change, negative = inhibition was 2.11% (inactive). For `N#CC(c1ccc(F)cc1)c1cccc(Cl)n1` (stereo not given), the activity change, negative = inhibition was -35.8% (inactive).

Test system: P. aeruginosa growth with EDDHA, OD600, 24-30 h
Assay: as above
Details: not given
In short: as §1
In the case of `CCCCC(C#N)c1ccc(F)cc1` (stereo not given), the AC35 was > 120 µM (inactive).

Source: PubChem BioAssay AID624064 (Broad Institute, 2012)
